According to ChEMBL document CHEMBL1137035, “New DNA binding ligands as a model of chromomycin A3” (Bioorg Med Chem Lett, 2004):

What was measured:
Type in all cases: nucleic-acid assay
[1] = system: Nucleic Acid; assay: Inhibitory concentration required to displace DNA-bound ethidium bromide molecules bound to CA12 (5''-CGCGAATTCGCG)2; NI denotes no inhibition
Method in brief: (§1)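 Ethidium bromide displacement at 25 °C: duplex DNA (1 μM) and ethidium bromide (1 μM) in 20 mM Tris–HCl, pH 8.0, containing 1 mM MgCl2. Ligand titrated from 0 to 10 μM. Fluorescence read at λex 546 nm, λem 590 nm. IC50 is the concentration displacing 50% of DNA-bound ethidium, expressed as the dimer complex except for Hoechst 33258.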

[2] = system: Nucleic Acid; assay: Inhibitory concentration required to displace DNA-bound ethidium bromide molecules bound to CT12 (5''-CGTAGCGCTACG)2; NI denotes no inhibition; method in brief: as §1
[3] = system: Nucleic Acid; assay: Inhibitory concentration required to displace DNA-bound ethidium bromide molecules bound to CA12 (5''-CGCGAATTCGCG)2; method in brief: as §1
[4] = system: Nucleic Acid; assay: Inhibitory concentration required to displace DNA-bound ethidium bromide molecules bound to CT12 (5''-CGTAGCGCTACG)2; method in brief: as §1
[5] = system: Nucleic Acid; assay: Inhibitory concentration required to displace one of two DNA-bound ethidium bromide molecules bound to CT12 (5''-CGTAGCGCTACG)2
Method in brief: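 Ethidium bromide displacement at 25 °C. CT12 duplex (1 μM) and ethidium bromide (1 μM) in 20 mM Tris–HCl, pH 8.0, with 1 mM MgCl2. Ligand titrated from 0 to 10 μM. Fluorescence read at λex 546 nm, λem 590 nm. IC50 is the concentration that displaces 50% of DNA-bound ethidium, expressed as dimer complex.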

Compound | IC50 [1] | IC50 [2] | IC50 [3] | IC50 [4] | IC50 [5]
CCCCCC[C@@H]1C(=O)c2c(cc3cc(O)cc(O)c3c2O)C[C@H]1C | – | – | 3 µM | 3 µM | –
CCCCCC[C@H]1C(=O)c2c(cc3cc(O)cc(O)c3c2O)C[C@H]1C | – | – | 2.5 µM | 3 µM | –
CO[C@@H]1[C@H](O)C[C@@H](O[C@@H]2C[C@H](Oc3cc4cc5c(c(O)c4c(O)c3C)C(=O)[C@@H](O[C@H]3C[C@@H](O[C@H]4C[C@@H](O[C@H]6C[C@](C)(O)[C@@H](OC(C)=O)[C@H](C)O6)[C@H](O)[C@@H](C)O4)[C@H](O)[C@@H](C)O3)[C@H]([C@H](OC)C(=O)[C@@H](O)[C@@H](C)O)C5)O[C@H](C)[C@@H]2OC(C)=O)O[C@@H]1C [CHROMOMYCIN A3] | – | – | 9 µM | – | 3 µM
CN1CCN(c2ccc3[nH]c(-c4ccc5[nH]c(-c6ccc(O)cc6)nc5c4)nc3c2)CC1 [HOECHST 33258] | – | – | 1 µM | > 20 µM | –

The next lines start with results.

IC50 [1] | IC50 [2] | IC50 [3] | IC50 [4] | Compound | IC50 [5]
Not Active | Not Active | – | – | C[C@H]1CC(=O)c2c(cc3cc(O)cc(O)c3c2O)C1 | –
– | – | 2.5 µM | 2.5 µM | CCCCC/C=C1/C(=O)c2c(cc3cc(O)cc(O)c3c2O)C[C@H]1C | –
– | – | 4.5 µM | 6.5 µM | CCCCCC(O)C1C(=O)c2c(cc3cc(O)cc(O)c3c2O)C[C@H]1C (stereo partly specified) | –
– | – | 3 µM | 3.5 µM | CCCCCCC1C(=O)c2c(cc3cc(O)cc(O)c3c2O)C[C@H]1C (stereo partly specified) | –
